# MrgX1 PAM: allosterically activates human MrgX1 receptor signaling; MrgX1-HEK293, Fluo-4 calcium flux, FDSS; hits give high values; actives 0.63% (n = 310,000); Q96LB2; B-score at 10 µM;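 active means plate-corrected calcium response at least 3 library SD above typical, normal starting fluorescence, not activating the receptor alone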;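 further: compound read alongside a low EC10 to EC30 dose of BAM8-22 agonist; peak minus trough fluorescence over baseline measured at the second addition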
# Target sequence (Q96LB2 whole entry, looked up): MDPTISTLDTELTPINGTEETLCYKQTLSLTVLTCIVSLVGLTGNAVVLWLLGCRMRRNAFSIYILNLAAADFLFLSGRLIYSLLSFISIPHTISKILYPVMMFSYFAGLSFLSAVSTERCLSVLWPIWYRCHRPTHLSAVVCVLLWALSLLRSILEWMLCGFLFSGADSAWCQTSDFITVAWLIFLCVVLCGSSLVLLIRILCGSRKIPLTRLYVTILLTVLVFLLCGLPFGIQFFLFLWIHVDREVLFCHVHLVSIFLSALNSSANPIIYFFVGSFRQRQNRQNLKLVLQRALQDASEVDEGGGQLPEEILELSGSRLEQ
# RGS4 block: inhibitors of human RGS4; P49798; HEK293 M3R/RGS4 inducible, Fluo-4 calcium flux; hits give high values; triggered by carbachol at its EC20; B-score at 10 µM; actives 0.45% (n = 310,000); AID 463165;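 active means B-score, a plate-corrected calcium signal, over three deviations above library mean, with baseline fluorescence within five deviations of library mean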;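 further: RGS4 expression induced by doxycycline in cells with stable M3 receptor; B-score is computed from the integrated fluorescence ratio over baseline after carbachol; higher B-score means a larger calcium signal and so more RGS4 inhibition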
# Target sequence (P49798 whole entry, looked up): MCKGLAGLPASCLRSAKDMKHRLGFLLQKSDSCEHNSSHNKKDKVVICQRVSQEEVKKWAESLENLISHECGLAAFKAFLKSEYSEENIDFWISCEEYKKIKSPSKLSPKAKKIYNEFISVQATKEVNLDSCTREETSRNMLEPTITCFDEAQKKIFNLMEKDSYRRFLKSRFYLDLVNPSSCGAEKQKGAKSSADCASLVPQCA
# MrgX1 agonist: human MrgX1 receptor agonism, primary screen. actives 0.44% (n = 310,000). Q96LB2. B-score at 10 µM. MrgX1-HEK293 cells, Fluo-4 calcium fluorescence, agonist mode; hits give high values. AID 588627;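 active means calcium response B-score plate-corrected fluorescence ratio at least 3 library SD, with starting fluorescence B-score inside 5 SD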
#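 System: HEK293 cells stably expressing human MrgX1 receptor; Dosing: test compound in the initial addition of three; Schedule: overnight plating, then 30 min 37 °C plus 30 min room-temperature dye loading; Detection: kinetic calcium dye fluorescence, Fluo-4 NW; Controls: per-plate positive and negative controls for Z′ factor.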
# MrgX1 antag: human MrgX1 receptor antagonism, primary screen; MRGX1-HEK293 calcium flux, Fluo-4, BAM8-22 antagonism; hits give low values; actives 1.3% (n = 310,000); B-score at 10 µM;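 active means calcium-response B-score plate-corrected more than 3 library SD below zero, starting fluorescence within 5 deviations, no agonist response on first addition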;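 further: peak minus trough fluorescence over baseline after final BAM8-22 challenge near maximal dose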
# RGS4 act: potentiators or activators of RGS4; HEK293 M3R/inducible RGS4, carbachol calcium flux Fluo4; hits give low values; B-score at 10 µM; actives 0.92% (n = 310,000); AID 463111;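 active means B-score of the integrated calcium signal more than 4 SD below the library mean, with starting fluorescence not abnormally high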;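 further: negative B-score means reduced calcium response which marks RGS4 activation or potentiation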
#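 Detection: kinetic calcium fluorescence imaging with Fluo4-AM dye, 2 µM / Material: HEK293 cells with stable M3R and inducible RGS4 / Schedule: recording 10 s baseline at 1 Hz, 100 s post-agonist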
# MrgX1 antag conf: reconfirmed antagonist of human MrgX1 receptor signaling. remaining BAM8-22 calcium response % of control (hits give low values), % at 10 µM. AID 602420. shares compounds with MrgX1 antag. actives 19% (n = 2,300). MrgX1-HEK293, BAM8-22 calcium flux, Fluo-4; hits give low values;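 active means remaining agonist calcium response no higher than 100% minus 3 SD of agonist-only control wells, with starting fluorescence near control levels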;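 further: agonist BAM8-22 given at a near maximal EC90 to ECmax level; peak minus minimum fluorescence divided by baseline after agonist addition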
# HEK293 Ca flux: activity in parental HEK293 cells lacking MrgX1; shares compounds with MrgX1 antag; AID 624111; actives 2% (n = 4,000); fluorescence ratio F(max-min)/F0 at 10 µM; Fluo-4 calcium fluorescence, FDSS;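 active means duplicate-averaged calcium fluorescence ratio at least three times the standard deviation of buffer wells, a nonspecific response in parental cells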
# HEK293 Ca counter: activity in parental HEK293 cells without MrgX1; shares compounds with MrgX1 antag; actives 0.4% (n = 4,000); parental HEK293 calcium flux, Fluo-4 fluorescence ratio; hits give high values; fluorescence ratio F(max-min)/F0 at 10 µM;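 active means calcium fluorescence ratio, averaged over duplicates, at least 3 SD of the buffer-well ratio, meaning a nonspecific response in receptor-free cells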;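 further: untransfected parental HEK293 lacking MrgX1 used as counterscreen for MrgX1 allosteric activators; fluorescence change taken during the second addition on a kinetic imager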
# HEK293 Ca cntr2: activity in parental HEK293 cells lacking MrgX1 receptor; shares compounds with MrgX1 antag; Fluo-4 calcium fluorescence (FDSS); hits give high values; fluorescence ratio F(max-min)/F0 at 10 µM; actives 8.7% (n = 4,000); AID 624115;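 active means calcium fluorescence ratio at least three times the spread of buffer wells, meaning a non-specific response in parental cells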
# * = called active by the depositor; i = inactive; nt = no result shown. In the library only some 3.5% were active in any assay of this set; here they are far more common.
SMILES,MrgX1 PAM,RGS4 block,MrgX1 agonist,MrgX1 antag,RGS4 act,MrgX1 antag conf,HEK293 Ca flux,HEK293 Ca counter,HEK293 Ca cntr2
O=C(O)C1=C(C(=O)N2CCN(C(=O)c3ccco3)CC2)CCCC1,i,i,i,-5.6*,i,i,i,i,i
COc1ccc(-c2nc(/C=C3\C(C)=Nc4ccccc43)c(O)o2)cc1,i,i,i,-4.8*,i,59%*,i,i,i
CCc1sc(C(=O)Nc2ccc3c(c2)OCCO3)cc1Br,i,i,i,i,i,nt,nt,nt,nt
Nc1ccc(N2C(=O)c3ccccc3C2=O)c(Cl)c1,i,nt,i,i,nt,nt,nt,nt,nt
O=C1CC(N2CCN(Cc3ccccc3)CC2)C(=O)N1CCc1ccccc1 (stereo not given),i,i,i,-5.4*,i,i,i,i,i
CCOc1ccc(N2C(=O)C3CCCN3C2=O)cc1 (stereo not given),i,i,i,i,i,nt,nt,nt,nt
O=C(COc1ccc(CO)cc1Cl)Nc1ccc(F)cc1,i,i,i,-6.6*,i,85%*,i,i,i
Cc1cc(NC(=O)C2CC(=O)N(c3ccccc3)C2)no1 (stereo not given),i,i,i,-4.6*,i,85%*,i,i,i
CCOc1ccc(N(CC(=O)N2CCCC2)S(=O)(=O)c2ccc(Cl)cc2)cc1,i,i,i,i,i,nt,nt,nt,nt
O=C(NC1CCCCC1)C(c1ccccn1)N(C(=O)c1csnn1)C1CCCCC1 (stereo not given),i,i,i,i,i,nt,nt,nt,nt
Nc1nnc(SCc2cc3c(cc2Cl)OCO3)s1,i,i,i,-6.3*,i,i,i,i,i
O=C(CN1CCC(c2nc3ccccc3s2)CC1)NCc1ccccc1,i,i,i,-5.4*,i,i,i,i,i
CC1(C)CC(=O)C(C(c2cc([N+](=O)[O-])ccc2Cl)C2C(=O)CC(C)(C)CC2=O)C(=O)C1,i,i,i,i,i,nt,nt,nt,nt
CCn1nnc2cc(C(=O)Nc3cc(OC)cc(OC)c3)ccc21,i,i,i,-8.7*,i,i,i,i,i
COC(=O)c1cccc(Nc2nc(-c3ccncc3)nc3ccccc23)c1,i,i,i,i,i,nt,nt,nt,nt
COc1ccc(C(=O)/C=C/c2ccc(OC)cc2OC)c(O)c1,i,i,i,i,i,nt,nt,nt,nt
O=C(OCC(=O)N1CCCC1=O)c1ccc(O)cc1O,i,i,i,i,i,nt,nt,nt,nt
CCN(CC)CCNc1nc2c(c(=O)n(C)c(=O)n2C)n1C/C=C(/C)Cl,i,i,i,-4.6*,i,i,i,i,i
COc1ccc(OC)c(C(C)NC(=O)Nc2cccc(C(C)=O)c2)c1 (stereo not given),i,i,i,-10*,i,i,i,i,i
O=C(COc1ccccc1)Nc1nnc(-c2ccc(F)cc2)o1,i,i,i,i,i,nt,nt,nt,nt
C=CCOc1c(Br)cc(CNn2nnnc2N)cc1OCC,i,i,i,-4.8*,i,i,i,i,i
O=C(Nc1cccc(Cl)c1)c1ccccc1,i,nt,i,i,nt,nt,nt,nt,nt
COc1ccc(CC(=O)OCC(=O)NCc2ccco2)cc1OC,i,i,i,-5.3*,i,i,i,i,i
CCN1CCCC1CNC(=O)c1cc(OC)c(OC)c(OC)c1 (stereo not given),i,i,i,i,i,nt,nt,nt,nt
CC(=O)c1sc(NC(=O)CN2C(=O)NC3(CCCC3)C2=O)nc1-c1ccccc1,i,i,i,-6.4*,i,i,i,i,i
SMILES,MrgX1 PAM,RGS4 block,MrgX1 agonist,MrgX1 antag,RGS4 act,MrgX1 antag conf,HEK293 Ca flux,HEK293 Ca counter,HEK293 Ca cntr2
COc1ccc(CC(C)N2CCN(Cc3ccccc3)CC2)c(OC)c1 (stereo not given),i,i,i,-4.5*,i,i,i,i,i
CC(C)Cn1cnc2c1c(=O)n(CC(=O)NC(=O)NC(C)(C)C)c(=O)n2Cc1ccccc1,i,i,i,i,i,nt,nt,nt,nt
O=C(CCSc1ccccc1)NCc1cccnc1,i,i,i,-5.5*,i,85%*,i,i,i
COc1cc(C)c(S(=O)(=O)NC2CC(C)(C)NC(C)(C)C2)cc1C,i,i,i,-8.3*,i,i,i,i,i
O=C(NCCN1CCN(C(=O)Nc2ccccc2)CC1)Nc1ccccc1,i,i,i,-6.1*,i,i,i,i,i
CC12CCC(C(=O)O)(c3nc4cc([N+](=O)[O-])ccc4nc31)C2(C)C (stereo not given),i,i,i,i,i,nt,nt,nt,nt
COc1cccc(C(=O)Nc2cccc(-c3nnc(-c4ccco4)o3)c2)c1,i,i,i,-5.5*,i,60%*,i,i,i
COc1ccc(-c2nc3ccccc3c(=O)n2CCOc2c(C)cccc2C)cc1,i,i,i,-4.6*,i,i,0.2*,i,i
Cc1ccc(NC(=O)CC2Oc3ccc(C)cc3NC2=O)c(C)c1 (stereo not given),i,i,i,i,i,nt,nt,nt,nt
CCC(=O)NC(c1cccc([N+](=O)[O-])c1)c1c(OC(C)=O)ccc2ccccc12 (stereo not given),i,i,i,i,i,nt,nt,nt,nt
CCCN1CCN(CCCNC(=O)C2CCCN(c3nc4ccc(OCC)cc4s3)C2)CC1 (stereo not given),i,i,i,i,i,nt,nt,nt,nt
CCCCn1nnnc1SCC(=O)NNC(=O)C1CCCCC1,i,i,i,-5.1*,i,nt,nt,nt,nt
